Bioassay records: PubChem, Johns Hopkins Ion Channel Center
KCNK3 inh – human KCNK3 channel inhibition, primary screen | O14649 | CHO-KCNK3 thallium flux, FluxOR fluorescence; hits give low values | B-score at 10 µM | 340,000 tested, 0.84% active | AID 602410;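 active = B-score under library mean minus 4 SD, starting fluorescence ratio at most library mean plus 5 SD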;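 also: more negative B-score means stronger inhibition of thallium flux through KCNK3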
hERG protect – hERG (human) protection from proarrhythmic block | Q12809 | CHO-hERG, FluxOR thallium flux, dofetilide IC70 present | activation (rescue from dofetilide block), less the hit threshold, % at 10 µM | 310,000 tested, 0.51% active | AID 1511;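 active = activation above the mean of controls blocked by dofetilide plus 5 SD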;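 also: thallium influx through hERG after potassium depolarization seen as dye fluorescence rise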
Target sequence (Q12809 whole entry, looked up): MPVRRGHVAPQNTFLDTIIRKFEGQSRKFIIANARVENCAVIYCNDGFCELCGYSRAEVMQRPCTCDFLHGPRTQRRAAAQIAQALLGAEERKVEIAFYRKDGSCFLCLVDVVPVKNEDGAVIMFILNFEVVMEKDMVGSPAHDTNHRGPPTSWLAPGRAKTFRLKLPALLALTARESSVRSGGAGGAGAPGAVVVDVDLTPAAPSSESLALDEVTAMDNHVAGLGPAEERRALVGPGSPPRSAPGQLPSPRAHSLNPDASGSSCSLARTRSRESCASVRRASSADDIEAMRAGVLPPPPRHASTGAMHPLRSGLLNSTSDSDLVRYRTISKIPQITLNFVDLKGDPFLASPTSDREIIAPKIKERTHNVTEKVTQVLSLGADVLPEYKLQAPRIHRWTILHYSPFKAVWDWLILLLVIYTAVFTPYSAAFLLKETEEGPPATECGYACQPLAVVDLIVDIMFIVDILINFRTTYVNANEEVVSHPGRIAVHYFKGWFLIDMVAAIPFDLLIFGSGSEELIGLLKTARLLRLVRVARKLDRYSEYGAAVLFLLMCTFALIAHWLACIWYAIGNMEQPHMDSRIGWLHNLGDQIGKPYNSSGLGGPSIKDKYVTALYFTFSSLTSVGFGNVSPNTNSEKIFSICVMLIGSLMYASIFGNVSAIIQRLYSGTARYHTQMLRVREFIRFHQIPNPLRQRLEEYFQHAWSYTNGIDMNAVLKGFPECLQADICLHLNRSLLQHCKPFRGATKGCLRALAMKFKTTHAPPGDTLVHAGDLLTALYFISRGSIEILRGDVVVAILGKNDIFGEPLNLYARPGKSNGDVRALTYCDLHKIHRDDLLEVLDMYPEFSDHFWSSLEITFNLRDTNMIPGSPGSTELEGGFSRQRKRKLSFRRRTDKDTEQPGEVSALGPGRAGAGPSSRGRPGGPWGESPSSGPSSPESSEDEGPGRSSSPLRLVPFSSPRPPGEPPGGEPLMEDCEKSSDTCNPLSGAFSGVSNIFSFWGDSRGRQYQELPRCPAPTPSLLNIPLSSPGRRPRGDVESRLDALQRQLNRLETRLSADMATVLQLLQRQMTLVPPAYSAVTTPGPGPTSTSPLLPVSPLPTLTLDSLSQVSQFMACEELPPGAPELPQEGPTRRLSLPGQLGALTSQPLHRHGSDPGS
KCNQ1 block – human KCNQ1 channel inhibition; CHO-K1 KCNQ1, FluxOR thallium flux fluorescence; hits give high values; B-score at 10 µM; 310,000 tested, 1.3% active; P51787;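 active = compounds whose thallium flux B-score, printed positive for inhibition, exceeds three library SD while starting fluorescence stays within three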;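 also: channel opened by potassium depolarization with thallium stimulus after 20 min compound exposure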
KCNQ1 pot – potentiates or activates the human KCNQ1 potassium channel; CHO-K1 KCNQ1, thallium flux FluxOR fluorescence; hits give high values; B-score at 10 µM; 310,000 tested, 0.35% active; AID 2648;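 active = fluorescence ratio B-score, a plate-corrected score, at least three library SD, with initial intensity B-score within 5 SD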
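Schedule – 37 °C overnight plating, 90-min dark dye load, 20-min compound pretreatment · System – stable KCNQ1 CHO-K1 line · Probe or stimulus – thallium- and potassium-containing depolarizing buffer · Measured by – kinetic FluxOR fluorescence, 10 s baseline plus 110 s post-stimulus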
KCNK9 block – human KCNK9 channel inhibition | Q9NPC2 | HEK293 KCNK9, FluxOR thallium flux fluorescence; hits give low values | B-score at 10 µM | 310,000 tested, 1.2% active | AID 488922;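 active = ratio B-score over 3 SD below the library mean, with starting fluorescence within 5 SD of its mean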;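 also: negative B-score means less thallium flux so channel inhibition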
KCNQ1 block val – confirmation of human KCNQ1 potassium channel inhibitors. shares compounds with KCNQ1 block. KCNQ1 cell line, FluxOR thallium flux fluorescence. inhibition, % at 10 µM. 1,600 tested, 93% active;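 active = primary screen active, with duplicate mean exceeding buffer control mean plus 3 SD of buffer wells, cut at about 28% in these data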
CHO Tl flux – KCNQ1 inhibitor counter-screen hit in parental CHO cells; shares compounds with KCNQ1 block; 1,600 tested, 21% active; parental CHO-K1, FluxOR thallium flux fluorescence ratio; hits give low values; zero means no signal rise above baseline; AID 588366; fluorescence ratio (Tl flux) at 10 µM;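 active = mean of duplicate thallium-flux fluorescence ratios in parental host cells more than 5 SD below the buffer control mean, cut at about 0.38 in these data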;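 also: ratio is peak minus minimum fluorescence divided by baseline fluorescence; actives read low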
KCNQ1 APC inh – human KCNQ1 inhibition validated by electrophysiology; shares compounds with KCNQ1 block; KCNQ1-CHO cells, automated patch clamp current; calls only at 10 µM; 490 tested, 20% active;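 active = KCNQ1 current drop exceeding 3 SD of negative control wells, seen in both duplicate runs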;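 also: steady state current during a 2 s step from -80 to +40 mV; negative values mean current inhibition and positive values mean potentiation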
KCNQ2 inh – KCNQ1 inhibitor that also blocks rat KCNQ2 channel. shares compounds with KCNQ1 block. KCNQ2 cells, FluxOR thallium flux fluorescence. inhibition, % at 10 µM. 1,600 tested, 71% active. AID 651746;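 active = mean percent inhibition of the KCNQ2 thallium signal more than 5 SD above the buffer-only control wells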;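 also: KCNQ2 expressed in CHO cells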
KCNQ1 KCNE1 spec – human KCNQ1/KCNE1 inhibition in KCNQ1 specificity screen; shares compounds with KCNQ1 block; KCNQ1/KCNE1 cells, FluxOR thallium flux fluorescence; inhibition, % at 10 µM; 1,600 tested, 77% active;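 active = mean percent inhibition of duplicate wells above the buffer-only control mean plus 3 SD of those controls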
Large screens that a line does not name were inactive (follow-up assays come after a bar, where shown). Only some compounds are listed: those with a hit (about 3.1% of all), similar ones and a draw of the others.

CCOC(=O)c1c(NC(=O)c2cccs2)sc(C(=O)N(C)C)c1C	none
CCC(C)Nc1nc(OC(C(F)(F)F)C(F)(F)F)nc(OC(C(F)(F)F)C(F)(F)F)n1 (stereo not given)	KCNQ1 block 7 | KCNQ1 block val 92.0 | CHO Tl flux inactive | KCNQ2 inh 102.3% | KCNQ1 KCNE1 spec 89.5%
Cc1cc(C)c(C(=O)COC(=O)Cn2c(C)csc2=O)cc1C	none
COc1ccc(-n2cc(-c3ccccc3)nc2SC)cc1	KCNQ1 block 6 | KCNQ1 block val 94.0 | CHO Tl flux inactive | KCNQ1 APC inh inactive | KCNQ2 inh 86.0% | KCNQ1 KCNE1 spec 130.0%
CCN(CC)c1ccc(C(=O)OCC(=O)Nc2ccccc2-c2ccccc2)cc1	KCNQ1 block 12 | KCNQ1 block val 108.0 | CHO Tl flux inactive | KCNQ1 APC inh inactive | KCNQ2 inh 96.0% | KCNQ1 KCNE1 spec 161.0%
COc1ccc(OC)c(NC(=O)COc2ccc(S(=O)(=O)N3CCCC3)cc2)c1	none
Cc1ccc(NC(=S)NC2CCCCC2)cc1S(=O)(=O)N(C)C	KCNQ1 block 7 | KCNQ1 block val 131.5 | CHO Tl flux inactive | KCNQ1 APC inh inactive | KCNQ2 inh 106.7% | KCNQ1 KCNE1 spec inactive
COc1ccc(S(=O)(=O)Nc2ccccc2C(=O)Nc2nc(-c3ccc(F)cc3)cs2)cc1OC	KCNQ1 block 9 | KCNQ1 block val 166.5 | CHO Tl flux 0.318 | KCNQ2 inh 89.0% | KCNQ1 KCNE1 spec active
Cc1nc2c(-c3ccccc3)c(C)nn2c(N)c1-c1ccccc1	KCNQ1 block 7 | KCNQ1 block val active | CHO Tl flux inactive | KCNQ1 APC inh inactive | KCNQ2 inh inactive | KCNQ1 KCNE1 spec inactive
CC(C(=O)NCc1ccccc1)N1C(=O)c2ccccc2C1=O (stereo not given)	KCNQ1 block 7 | KCNQ1 block val 28.5 | CHO Tl flux inactive | KCNQ2 inh inactive | KCNQ1 KCNE1 spec inactive
CC(C)(C)OC(=O)N1CCC(C(=O)Nc2ccc(C(=O)NC3CC3)cc2)CC1	none (no result: hERG protect, KCNQ1 block, KCNQ1 pot, KCNK9 block)
CN(Cc1ccccc1)S(=O)(=O)c1ccc(NS(=O)(=O)Cc2ccccc2)cc1	KCNQ1 block 8 | KCNQ1 block val 130.5 | CHO Tl flux 0.374 | KCNQ2 inh 118.3% | KCNQ1 KCNE1 spec 92.5%
FC(F)(F)c1ccc(NC(=S)NC2CCCCC2)cc1	KCNQ1 block 7 | KCNQ1 block val 65.0 | CHO Tl flux inactive | KCNQ2 inh 59.3% | KCNQ1 KCNE1 spec 37.0%
Cn1c(N)c(C(=O)COC(=O)C2CC(=O)N(Cc3ccccc3)C2)c(=O)n(C)c1=O (stereo not given)	KCNQ1 block 6 | KCNQ1 block val inactive | CHO Tl flux inactive | KCNQ2 inh 60.3% | KCNQ1 KCNE1 spec inactive
O=S(=O)(Nc1cccc(-n2cnnn2)c1)c1ccccc1	none
S=C(Nc1ccc(Cl)c(Cl)c1)NC1CCCCC1	KCNQ1 block 6 | KCNQ1 block val 69.0 | CHO Tl flux inactive | KCNQ2 inh inactive | KCNQ1 KCNE1 spec inactive
Cn1c(=O)c2c(SCC(=O)NC3CCCC3)nc(CC(C)(C)C)nc2n(C)c1=O	none
Cc1cccc(C)c1-n1nnnc1C1(Nc2ccccc2)CCCCC1	KCNQ1 block 7, KCNK9 block -7.66 | KCNQ1 block val 109.0 | CHO Tl flux 0.356 | KCNQ2 inh 109.3% | KCNQ1 KCNE1 spec 130.5%
O=C(Cc1ccc(NC(=O)C2CCCN(C(=O)C3CCC3)C2)cc1)Nc1ccc(C(=O)N2CCOCC2)cc1 (stereo not given)	none (no result: hERG protect, KCNQ1 block, KCNQ1 pot, KCNK9 block)
CCSc1nnc(NC(=O)NC(CC)(C(F)(F)F)C(F)(F)F)s1	KCNQ1 block 7 | KCNQ1 block val 57.0 | CHO Tl flux inactive | KCNQ2 inh inactive | KCNQ1 KCNE1 spec 91.0%
CC1CCc2c(sc(NC(=O)C3=COCCO3)c2C(N)=O)C1 (stereo not given)	none (no result: hERG protect, KCNQ1 block, KCNQ1 pot, KCNK9 block)
CN1CCN(C(=S)c2ccc(-c3cc(Cl)ccc3Cl)o2)CC1	none
CC(C)Cc1nnc(NC(=O)c2ccc(S(=O)(=O)N3CCCC3)cc2)s1	none (no result: hERG protect, KCNQ1 block, KCNQ1 pot, KCNK9 block)
Cc1ccccc1OCC(=O)Nc1ccccc1C(=O)NC1CC1	KCNQ1 block 10 | KCNQ1 block val 92.0 | CHO Tl flux inactive | KCNQ1 APC inh inactive | KCNQ2 inh 123.0% | KCNQ1 KCNE1 spec 128.5%
C(=C\c1nnc2c3ccccc3ncn12)/c1ccccc1	none
Fc1cccc(NC(=S)NC2CCCCCCC2)c1	KCNQ1 block 8 | KCNQ1 block val 105.0 | CHO Tl flux inactive | KCNQ1 APC inh active | KCNQ2 inh 74.7% | KCNQ1 KCNE1 spec 88.5%
Cc1cnc(NC(=O)c2ccc3ncsc3c2)s1	none (no result: hERG protect, KCNQ1 block, KCNQ1 pot, KCNK9 block)
Cc1ccc(NC(=S)NC(=O)c2ccc(F)cc2)cc1S(=O)(=O)Nc1cccc(Cl)c1	none
NC(=O)c1cc2ccc(O)cc2oc1=NCc1ccccc1	KCNQ1 block 31 | KCNQ1 block val active | CHO Tl flux 0.048 | KCNQ2 inh inactive | KCNQ1 KCNE1 spec inactive
COc1ccc(N2CC(C)Cn3c2nc2c3c(=O)n(Cc3ccc(F)cc3)c(=O)n2C)c(OC)c1 (stereo not given)	none
NC(=O)CSc1nc(C23CC4CC(CC(C4)C2)C3)nc2ccccc12	KCNQ1 block 6 | KCNQ1 block val 91.0 | CHO Tl flux inactive | KCNQ1 APC inh inactive | KCNQ2 inh inactive | KCNQ1 KCNE1 spec 94.0%
CCCN1C2CCCC1CC(NC(=O)c1cc(OC)cc(OC)c1)C2 (stereo not given)	none
N#Cc1c(-c2ccc(Cl)cc2)c(-c2ccc(Cl)cc2)nn(CCO)c1=O	none (no result: hERG protect, KCNQ1 block, KCNQ1 pot, KCNK9 block)
CC(C)(C)C(CCl)C(=O)NN=C(c1ccccc1)c1ccccc1 (stereo not given)	none (no result: hERG protect, KCNQ1 block, KCNQ1 pot, KCNK9 block)
CCCCNC(=S)Nc1ccc(C(F)(F)F)cc1	KCNQ1 block 8 | KCNQ1 block val 31.5 | CHO Tl flux inactive | KCNQ2 inh inactive | KCNQ1 KCNE1 spec inactive
COc1ccc(C2C(C)C(=O)C(C)C(c3ccc(OC)cc3)N2N=O)cc1 (stereo not given)	none (no result: hERG protect, KCNQ1 block, KCNQ1 pot, KCNK9 block)
C=CCN(c1nc(C)c(Br)c(OC)n1)S(=O)(=O)c1ccc(C)cc1	KCNQ1 block 7 | KCNQ1 block val 113.0 | CHO Tl flux inactive | KCNQ1 APC inh inactive | KCNQ2 inh 118.0% | KCNQ1 KCNE1 spec 83.0%
O=C(NC1CC1)C1CCN(Cc2cnn(-c3ccccc3)c2-n2cccc2)CC1	none
O=C(Nc1ccccc1)Nc1ccccc1NS(=O)(=O)c1cccs1	KCNQ1 block 10 | KCNQ1 block val 64.0 | CHO Tl flux inactive | KCNQ2 inh 63.7% | KCNQ1 KCNE1 spec inactive
O=[N+]([O-])c1ccc(N=Nc2ccc(O)c3ccccc23)cc1	none (no result: hERG protect, KCNQ1 block, KCNQ1 pot, KCNK9 block)
Fc1ccc2[nH]c3c(c2c1)CN(C(=S)NCc1ccccc1)CC3	KCNQ1 block 7 | KCNQ1 block val 100.5 | CHO Tl flux inactive | KCNQ1 APC inh inactive | KCNQ2 inh 102.3% | KCNQ1 KCNE1 spec 87.5%
Cc1noc(NS(=O)(=O)c2ccc(NC(=O)c3ccccc3NS(=O)(=O)c3ccc(F)c(F)c3)cc2)c1C	none (no result: hERG protect, KCNQ1 block, KCNQ1 pot, KCNK9 block)
